Activity calls are given as the source filed them. No cut-off for these calls is given here.
Key:
[1] = tested on: Echinococcus multilocularis; assay: Antiparasitic activity against Echinococcus multilocularis protoscolex at 5 uM after 5 days by trypan blue staining; format: functional, organism-based
In short: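 Protoscoleces of the Nemuro strain, freed of host material, kept in long-term maintenance medium in six-well plates at about 500 protoscoleces/ml, with half the medium replaced twice weekly. Compound added to the medium at 5 or 50 μM; the vehicle control was 0.5% (vol/vol) DMSO. Run in triplicate. Viability was scored microscopically on >170 protoscoleces per well by motility and trypan blue exclusion.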

[2] = tested on: Echinococcus multilocularis; assay: Antiparasitic activity against Echinococcus multilocularis protoscolex assessed as reduction of parasite viability at 50 uM by trypan blue staining; format: functional, organism-based
[3] = Inhibition of bovine heart mitochondrial NADH oxidase
[4] = tested on: Echinococcus multilocularis; assay: Antiparasitic activity against Echinococcus multilocularis protoscolex assessed dead parasite at 50 uM after 5 days by trypan blue staining; format: functional, organism-based
[5] = Inhibition of NADH fumarate reductase in Echinococcus multilocularis protoscolece
In short: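 Enriched mitochondrial fraction from Nemuro-strain protoscoleces, 80 μg protein/ml, in 30 mM potassium phosphate pH 7.4 with 1 mM MgCl2 at 25°C. Made anaerobic over 3 min with glucose oxidase, catalase and 10 mM β-D-glucose. NADH (100 μM) oxidation followed at 340 nm after starting with 5 mM fumarate. IC50 determined.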

Row | Compound | Activity [1] | IC50 [5] | further results
1 | CC(C)(C)c1ccc(CCNc2ncnc3c(O)cccc23)cc1 | inactive | 71 nM | Activity [2]: Active; IC50 [3]: 230 nM; Activity [4]: Active
2 | c1ccc2ncncc2c1 [QUINAZOLINE] | – | 2.3 nM | –
3 | C=CC(=O)Nc1ccc2ncnc(NCCc3ccc(C(C)(C)C)cc3)c2c1 | – | 16 nM | –
4 | C=C(C)[C@H]1Cc2c(ccc3c2O[C@@H]2COc4cc(OC)c(OC)cc4[C@@H]2C3=O)O1 | Active | – | –
5 | CC(C)Oc1cccc2c(NCCc3ccc(C(C)(C)C)cc3)ncnc12 | – | 910 nM | –
6 | CCOc1cccc2c(NCCc3ccc(C(C)(C)C)cc3)ncnc12 | – | 4100 nM | –
7 | COc1cccc2c(NCCc3ccc(C(C)(C)C)cc3)ncnc12 | – | 48 nM | –
8 | CC(C)(C)c1ccc(CCNc2ncnc3ccc(N)cc23)cc1 | – | 2.1 nM | –
9 | CC(C)(C)c1ccc(CCNc2ncnc3cc(N)ccc23)cc1 | – | 62 nM | –
10 | CC(=O)Oc1ccccc1C(=O)Nc1ncc([N+](=O)[O-])s1 | inactive | – | –
